Screening data: PubChem BioAssay, Broad Institute
Compounds with a hit are over-represented: about 3.3% of the library has one in this group of screens.
E-sel inducer = induces E-selectin expression in human endothelial cells. AID 686992. actives 0.37% (n = 260,000). P16581. HUVEC E-selectin immunofluorescence imaging; normalized: neutral wells 0, TNF-alpha wells 100. activation, % at 7.58 µM;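 active means mean E-selectin-positive cell signal at least 10% of the positive control, reached in at least 60% of replicates, without over 20% cell loss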
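System: HUVEC, human umbilical vein endothelial cells; quantity: 3,000 cells/well; buffer or medium: EGM-2 medium, gelatin-coated wells; dosing: single-point compound dose; detection: immunofluorescence imaging; evaluation: % PE-positive cells; benchmarks: TNF-alpha, DMSO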
Statin myotox sup = suppression of simvastatin myotoxicity; C2C12 myotubes + simvastatin, ATP luminescence, 48 h; scaled: DMSO 0, geranylgeraniol control 100; rescue of ATP level, % at 7.49 µM; actives 0.78% (n = 330,000); AID 602340;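 active means mean ATP rescue above about 67%, or every replicate alone reaching that limit, limit read from the data, passing the limit was not always enough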;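 further: myotubes were challenged with 10 µM simvastatin during compound exposure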
DENV2 CPE = DENV2-induced cell death inhibition; DENV2-infected cells, cytopathic effect rescue, plate reader; actives 1.7% (n = 350,000); CPE inhibition, % at 9.99 µM; AID 651640; in the data active means CPE inhibition above about 20%, passing the limit was not always enough; tested in BHK-21 cells;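 further: 0% = median of neutral control wells and 100% = median of positive control wells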
PglD DTNB = inhibitors of Campylobacter jejuni PglD acetyltransferase. purified PglD enzyme, DTNB colorimetric CoA detection. inhibition, % at 12.5 µM. actives 0.098% (n = 360,000); in the data active means inhibition above about 16%, passing the limit was not always enough
XiGFP reactiv = activators of X-chromosome reactivation in mouse fibroblasts; XiGFP mouse fibroblasts, % GFP-positive cells imaging, 3 d; cells co-treated with 5-aza-dC sensitizer; scaled so ellipticine positive control = 100%; activation, % at 7.58 µM; actives 0.055% (n = 360,000);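 active means mean normalized replicate activation at least 10% and every replicate at or above 10%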;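 further: 0% = median of on-plate neutral control wells and 100% = ellipticine 6 µM median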
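Schedule: 3 d treatment, 15 min room-temperature fixation; system: 68-5-11 XiGFP fibroblast line; buffer or medium: DMEM plus 5-aza-dC sensitizer; control set: ellipticine 6 µM positive control; compound: one concentration, pinned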
FGF22 binding = FGF22 (human) thermal shift binding | Q9HCT0 | recombinant FGF22 thermal shift, SYPRO orange fluorescence; percent of sucrose octasulfate shift, DMSO zero | activity (Tm shift, normalised), % at 9.99 µM | actives 1.5% (n = 340,000) | AID 651658;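 active means mean Tm shift, scaled 0 neutral to 100 positive control, at about 1.3% or above, every replicate too, limit read from the data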
Target sequence (Q9HCT0 whole entry, looked up): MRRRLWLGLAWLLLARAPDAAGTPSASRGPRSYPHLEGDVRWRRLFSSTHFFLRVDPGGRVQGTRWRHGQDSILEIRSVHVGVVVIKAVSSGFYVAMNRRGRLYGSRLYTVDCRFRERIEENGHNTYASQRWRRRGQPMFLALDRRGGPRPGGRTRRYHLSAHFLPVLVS
* = called active by the depositor; ? = inconclusive; . = not tested or not shown.

SMILES	E-sel inducer	Statin myotox sup	DENV2 CPE	PglD DTNB	XiGFP reactiv	FGF22 binding
CCC(=O)N[C@@H]1C=C[C@@H](CC(=O)OC)O[C@@H]1CO	0	-7	-5	7	0	0
C[C@H](CO)N1C[C@H](C)[C@@H](CN(C)C(=O)NC2CCCCC2)OCCCC[C@H](C)Oc2ccc(NC(=O)Nc3ccc4c(c3)OCO4)cc2C1=O	.	.	1	4	0	0
C[C@H](CO)N1C[C@H](C)[C@@H](CN(C)C(=O)Nc2ccc(F)cc2)Oc2c(NC(=O)NC3CCCCC3)cccc2C1=O	0	-15	-1	-5	-1	0
CC(C)[C@@H]1CC=CC[C@H](C)Oc2ccccc2C(=O)N(C)[C@@H](Cc2ccccc2)C(=O)N1 (mixture of isomers)	.	.	.	.	0	.
N#Cc1ccc(-c2ccc([C@@H]3[C@@H]4CN(Cc5cocn5)C[C@H]3N4)cc2)cc1	0	.	99*	.	0	0
C[C@H](CO)N1C[C@H](C)[C@H](CN(C)C(=O)Nc2ccc(C(F)(F)F)cc2)Oc2ccc(NC(=O)Cn3cnnn3)cc2CC1=O	41*	8	-5	8	0	0
COc1ccc(CN(C)C[C@@H]2Oc3c(NC(=O)Nc4ccc(OC)cc4)cccc3C(=O)N([C@H](C)CO)C[C@H]2C)cc1	0	20	42*	-6	0	0
COc1ccc(C(=O)NCC(c2ccco2)N2CCOCC2)cc1 (stereo not given)	0	-10	-11	3	0	0
CC(=O)c1ccc(N2CCN(c3ncccn3)CC2)c([N+](=O)[O-])c1	0	6	0	5	0	0
O=C(NCCNc1ccc([N+](=O)[O-])cc1C(F)(F)F)c1cccc(F)c1	.	.	.	.	0	.
CCOC(=O)c1c(/N=C/C2=C(O)CC(C)(C)CC2=O)sc(C(C)=O)c1C	-3	.	.	.	0	43*
C=CCNC(=O)COC(=O)c1ccc(Sc2nncn2C)c([N+](=O)[O-])c1	.	.	.	.	0	44*
Cc1noc(C)c1NC(=O)Nc1ccc2c(c1)C(=O)N([C@@H](C)CO)C[C@@H](C)[C@@H](CN(C)Cc1ccc(C(=O)O)cc1)O2	-5	-34	?	-8	-1	0
O=C(CCNc1n[nH]c(=O)[nH]c1=O)N/N=C/c1ccccc1Br	.	.	2	.	0	44*
COc1ccc(NC(=O)N(C)C[C@H]2OCCCC[C@H](C)Oc3ccc(NC(=O)CCCN(C)C)cc3C(=O)N([C@H](C)CO)C[C@@H]2C)cc1	0	.	-1	-2	0	0
Cc1ccccc1-c1ccc([C@H]2[C@H]3CN(C(=O)Cc4ccccn4)CC(=O)N3[C@H]2CO)cc1	-1	.	-3	.	0	-1
CO[C@H](CN(C)S(=O)(=O)c1ccc(C)cc1)[C@@H](C)CN(C(=O)Nc1ccccc1F)[C@H](C)CO	0	3	30*	-1	0	0
C[C@@H](NC(=O)C[C@@H]1CC[C@H]2[C@@H](COC[C@@H](O)CN2Cc2cc(F)ccc2F)O1)c1ccccc1	0	12	.	-25	0	0
C[C@H](CO)N1C[C@H](C)[C@@H](CN(C)S(=O)(=O)c2cccs2)Oc2c(NS(=O)(=O)c3ccc(Cl)cc3)cccc2C1=O	-3	.	-2	2	0	0
COc1ccc(C(NC(=O)C2C3C=CC(C3)C2C(=O)O)c2ccccc2)cc1 (stereo not given)	.	.	?	.	0	52*
COCC(=O)N(C)C[C@H]1N[C@@](C)(C(=O)OC)[C@H]2C(=O)N(Cc3ccccc3)C(=O)[C@@H]12	0	9	2	4	0	43*
COc1cc(S(=O)(=O)N2CCN(c3ccccc3F)CC2)ccc1Cl	.	78*	.	0	.	.
CCC(=O)Nc1ccc2c(c1)C(=O)N(C)[C@H]1CC[C@H](CC(=O)Nc3cccc(OC)c3)O[C@@H]1CO2	0	13	7	-1	0	0
COc1ccccc1-c1ccc([C@@H]2C[C@H]3[C@H](CON3C)CN2C(=O)c2ccc(-c3ccccc3)cc2)cc1	1	11	38*	-4	0	0
CCCCc1c(-c2ccccc2OC)ncn1CCc1ccccc1Cl	0	.	32*	.	0	0
SMILES	E-sel inducer	Statin myotox sup	DENV2 CPE	PglD DTNB	XiGFP reactiv	FGF22 binding
C[C@H](CO)N1C[C@H](C)[C@H](CN(C)C(=O)Nc2ccc3c(c2)OCO3)Oc2ncc(C#Cc3ccc(F)cc3)cc2C1=O	0	74*	-4	-2	0	0
COc1ccc(S(=O)(=O)N[C@H]2CC[C@@H](CCNC(=O)Cc3ccccn3)O[C@@H]2CO)cc1	0	-4	-3	5	0	0
CS(=O)(=O)N1CCC2(CC1)OCCN2S(=O)(=O)c1ccccc1	4	-1	-2	1	0	0
C[C@@H]1CN([C@@H](C)CO)C(=O)c2cccc(NC(=O)Nc3ccc(F)cc3)c2O[C@@H]1CN(C)CC1CC1	0	9	13	-3	0	0
CCCNC(=O)NC[C@@H]1[C@H](c2ccc(C3=CCCCC3)cc2)[C@@H](CO)N1C(C)=O	0	-6	-8	-1	0	0
CNC(=O)C[C@@H]1CC[C@H]2[C@@H](COc3ccc(NC(=O)c4ccc(OC)cc4)cc3C(=O)N2C)O1	0	-7	64*	1	0	0
COc1ccc(S(=O)(=O)N2CCC(C(=O)NCCN3CCOCC3)CC2)cc1C	.	-9	-3	1	0	0
COc1ccc(NC(=O)Nc2ccc3c(c2)[C@H]2C[C@H](CC(=O)NCCc4ccccc4)O[C@@H](CO)[C@H]2O3)cc1	6	-9	-1	2	0	-1
Cc1ccc(S(=O)(=O)N[C@@H](C)CO)cc1	0	.	15	.	0	0
COc1cc(NC(=O)c2cccs2)c(C(=O)OCC(=O)NCc2ccco2)cc1OC	.	105*	.	7	.	.
NC(=O)CSc1nccn1Cc1ccccc1	0	17	9	-2	0	43*
C[C@@H]1CN([C@@H](C)CO)C(=O)Cc2cc(NC(=O)c3ccncc3)ccc2O[C@@H]1CN(C)S(=O)(=O)c1cn(C)cn1	321*	.	-7	.	0	1
O=C(CSc1ccc(Cl)cc1)OCc1nnc(-c2ccccc2)o1	.	69*	.	7	.	.
O=C(C[C@@H]1CC[C@@H]2[C@H](COC[C@H](O)CN2CCc2ccccc2)O1)N1CCC(Cc2ccccc2)CC1	0	-16	4	4	0	0
Cc1noc(C)c1S(=O)(=O)N(C)C[C@H]1Oc2c(NS(=O)(=O)c3ccc(F)cc3)cccc2C(=O)N([C@@H](C)CO)C[C@H]1C	0	.	.	.	0	.
